From ChEMBL document CHEMBL4433205, “Dual Pharmacophores Explored via Structure-Activity Relationship (SAR) Matrix: Insights into Potent, Bifunctional Opioid Ligand Design” (J Med Chem, 2019)
Calls of active or inactive are those of the source.

Test system: Mus musculus
Assay: Antinociceptive activity in C57BL/6 mouse assessed as increase in latency to tail withdrawal up to 10 mg/kg, ip administered at 30 mins interval measured during compound dosing by warm water tail withdrawal assay relative to control
Assay type: functional
Details: not given
In short: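 Male C57BL/6 mice, 20–30 g, 8–16 weeks. Saline ip, baseline latency 30 min later; then cumulative ip doses 1, 3.2, 10 mg/kg in 5% DMSO/saline at 30 min intervals, latency read 30 min after each. Tail tip (2–3 cm) in 50°C water, 20 s cutoff; expressed as % MPE (MPE = 20 s).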

| SMILES | MPE |
| --- | --- |
| Cc1cc(O)cc(C)c1C[C@H](N)C(=O)N[C@@H]1CCNc2ccc(Cc3ccc4c(c3)OCCO4)cc21.O=C(O)C(F)(F)F | inactive |

Molecular target: Mu-type opioid receptor (Rattus norvegicus) (UniProt P33535)
Assay: Agonist activity at rat mu opioid receptor expressed in rat C6 glioma cell membranes assessed as stimulation of [35S]GTPgammaS binding measured after 1 hr relative to DAMGO
Assay type: functional
Details: not given

Mu-type opioid receptor (Rattus norvegicus), sequence (P33535 whole entry): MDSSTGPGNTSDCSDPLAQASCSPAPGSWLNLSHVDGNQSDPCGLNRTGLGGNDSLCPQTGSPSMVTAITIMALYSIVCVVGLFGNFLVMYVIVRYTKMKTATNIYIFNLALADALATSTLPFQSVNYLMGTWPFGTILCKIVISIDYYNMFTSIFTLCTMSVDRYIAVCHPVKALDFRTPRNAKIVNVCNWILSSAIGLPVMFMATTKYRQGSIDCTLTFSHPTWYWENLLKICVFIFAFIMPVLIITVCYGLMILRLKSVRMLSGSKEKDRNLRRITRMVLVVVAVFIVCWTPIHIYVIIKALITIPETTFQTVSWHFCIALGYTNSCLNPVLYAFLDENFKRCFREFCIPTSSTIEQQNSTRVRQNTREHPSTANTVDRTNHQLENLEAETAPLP

| SMILES | Efficacy [%] |
| --- | --- |
| Cc1cc(O)cc(C)c1C[C@H](N)C(=O)N[C@@H]1CCNc2ccc(Cc3ccc4c(c3)OCCO4)cc21.O=C(O)C(F)(F)F | 88 |

Molecular target: T1, Kappa-type opioid receptor (Homo sapiens, UniProt P41145)
Assay: Agonist activity at human kappa opioid receptor expressed in CHO cell membranes assessed as stimulation of [35S]GTPgammaS binding measured after 1 hr
Assay type: functional
Details: cho

T1 sequence (P41145 whole entry): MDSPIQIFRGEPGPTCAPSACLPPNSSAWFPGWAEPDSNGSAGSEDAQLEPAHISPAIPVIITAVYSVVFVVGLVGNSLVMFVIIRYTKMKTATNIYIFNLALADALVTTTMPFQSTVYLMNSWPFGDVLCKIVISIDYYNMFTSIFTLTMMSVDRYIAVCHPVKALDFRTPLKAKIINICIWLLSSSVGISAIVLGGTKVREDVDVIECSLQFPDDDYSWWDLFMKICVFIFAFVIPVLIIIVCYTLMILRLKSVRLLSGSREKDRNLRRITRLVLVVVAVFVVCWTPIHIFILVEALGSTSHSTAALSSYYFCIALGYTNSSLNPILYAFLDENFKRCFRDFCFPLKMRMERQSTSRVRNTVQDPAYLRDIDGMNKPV

| SMILES | EC50 |
| --- | --- |
| Cc1cc(O)cc(C)c1C[C@H](N)C(=O)N[C@@H]1CCNc2ccc(Cc3ccc4c(c3)OCCO4)cc21.O=C(O)C(F)(F)F | Not Active |

Molecular target: T1, Kappa-type opioid receptor
Assay: Agonist activity at human kappa opioid receptor expressed in CHO cell membranes assessed as stimulation of [35S]GTPgammaS binding to G protein incubated for 1 hr relative to U69,593
Assay type: functional
Details: not given

| SMILES | Efficacy |
| --- | --- |
| Cc1cc(O)cc(C)c1C[C@H](N)C(=O)N[C@@H]1CCNc2ccc(Cc3ccc4c(c3)OCCO4)cc21.O=C(O)C(F)(F)F | inactive |

Molecular target: Mu-type opioid receptor (Rattus norvegicus, UniProt P33535)
Assay: Agonist activity at rat mu opioid receptor expressed in rat C6 cell membranes assessed as stimulation of [35S]GTPgammaS binding measured after 1 hr
Assay type: functional
Details: not given
In short: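 Membranes (10–20 μg protein/tube) from stably transfected cells incubated 1 h at 25°C in 50 mM Tris-HCl, 100 mM NaCl, 5 mM MgCl2, pH 7.4, with 0.1 nM [35S]-GTPγS, 30 μM GDP and varying test concentrations; filtration, scintillation counting.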

Mu-type opioid receptor, sequence (P33535 whole entry): as the sequence (P33535 whole entry) above

| SMILES | EC50 [nM] |
| --- | --- |
| Cc1cc(O)cc(C)c1C[C@H](N)C(=O)N[C@@H]1CCNc2ccc(Cc3ccc4c(c3)OCCO4)cc21.O=C(O)C(F)(F)F | 7.3 |

Test system: not listed separately
Assay: Lipophilicity, log P of the compound
Assay type: physicochemical
Details: octanol/water

| SMILES | logP |
| --- | --- |
| Cc1cc(O)cc(C)c1C[C@H](N)C(=O)N[C@@H]1CCN(C(=O)c2ccccc2)c2ccc(Cc3ccccc3)cc21 | 4.6 |
| Cc1cc(O)cc(C)c1C[C@H](N)C(=O)N[C@@H]1CCNc2ccc(Cc3ccc4c(c3)OCCO4)cc21.O=C(O)C(F)(F)F | 3.5 |
| CC(=O)N1CC[C@@H](NC(=O)[C@@H](N)Cc2c(C)cc(O)cc2C)c2cc(Cc3ccc4ccccc4c3)ccc21 | 4.5 |
| Cc1cc(O)cc(C)c1C[C@H](N)C(=O)N[C@@H]1CCN(C(=O)C2CC2)c2ccc(Cc3ccccc3)cc21 | 3.9 |
| CC(=O)N1CC[C@@H](NC(=O)[C@@H](N)Cc2c(C)cc(O)cc2C)c2cc(Cc3ccccc3)ccc21 | 3.4 |
| Cc1cc(O)cc(C)c1C[C@H](N)C(=O)N[C@@H]1CCNc2ccc(Cc3ccc4ccccc4c3)cc21 | 4.9 |

Molecular target: Delta-type opioid receptor (Rattus norvegicus) (UniProt P33533)
Assay: Agonist activity at rat delta opioid receptor expressed in rat C6 cell membranes assessed as stimulation of [35S]GTPgammaS binding incubated for 1 hr relative to DPDPE
Assay type: functional
Details: not given

Delta-type opioid receptor (Rattus norvegicus), sequence (P33533 whole entry): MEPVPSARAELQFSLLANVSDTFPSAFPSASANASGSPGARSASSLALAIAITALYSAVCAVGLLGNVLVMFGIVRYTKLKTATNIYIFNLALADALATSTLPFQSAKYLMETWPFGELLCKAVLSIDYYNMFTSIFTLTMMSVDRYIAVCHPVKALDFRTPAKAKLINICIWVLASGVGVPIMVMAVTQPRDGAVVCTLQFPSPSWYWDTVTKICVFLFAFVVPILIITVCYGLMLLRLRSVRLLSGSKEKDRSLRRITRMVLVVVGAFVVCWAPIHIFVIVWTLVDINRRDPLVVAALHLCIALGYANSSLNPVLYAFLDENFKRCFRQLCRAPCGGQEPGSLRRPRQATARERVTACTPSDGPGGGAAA

| SMILES | Efficacy |
| --- | --- |
| Cc1cc(O)cc(C)c1C[C@H](N)C(=O)N[C@@H]1CCNc2ccc(Cc3ccc4c(c3)OCCO4)cc21.O=C(O)C(F)(F)F | inactive |

Molecular target: Delta-type opioid receptor (Rattus norvegicus, UniProt P33533)
Assay: Agonist activity at rat delta opioid receptor expressed in rat C6 cell membranes assessed as stimulation of [35S]GTPgammaS binding measured after 1 hr
Assay type: functional
Details: c6

Delta-type opioid receptor, sequence (P33533 whole entry): as above

| SMILES | EC50 |
| --- | --- |
| Cc1cc(O)cc(C)c1C[C@H](N)C(=O)N[C@@H]1CCNc2ccc(Cc3ccc4c(c3)OCCO4)cc21.O=C(O)C(F)(F)F | Not Active |

Species on record: Rattus norvegicus
Assay: Selectivity ratio of Ki for rat delta opioid receptor expressed in rat C6 cell membranes to Ki for rat mu opioid receptor expressed in rat C6 cell membranes
Assay type: cell-based
Details: not given
In short: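 Competition binding against 0.2 nM [3H]-diprenorphine, using C6 membranes expressing rat MOR or rat DOR (20 μg protein/tube). Run in 50 mM Tris-HCl pH 7.4, 1 h at room temperature with shaking, then filtration and scintillation counting. Nonspecific binding with 10 μM naloxone.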

| SMILES | Ratio Ki |
| --- | --- |
| Cc1cc(O)cc(C)c1C[C@H](N)C(=O)N[C@@H]1CCNc2ccc(Cc3ccc4c(c3)OCCO4)cc21.O=C(O)C(F)(F)F | 16 |
